Drawing on ChEMBL document CHEMBL5108054, “Targeting Acute Myelogenous Leukemia Using Potent Human Dihydroorotate Dehydrogenase Inhibitors Based on the 2-Hydroxypyrazolo[1,5-a]pyridine Scaffold: SAR of the Aryloxyaryl Moiety” (J Med Chem, 2022), this text covers Retention_time, CC30 and Activity for three compounds.

The nature of series [1]: Metabolic stability in rat liver microsomes assessed as retention time of hydroxyl derivative metabolites by HPLC-HRMS analysis. The series is classed as ADME, Microsome. A digest of the protocol:
(§1)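 Controls were heat-inactivated microsomes, no regenerating system, and drug-free blank. Samples were taken at 0, 15, 30, 60 and 120 min and quenched with cold acetonitrile. Analysis was by LC-HRMS (C18, water/acetonitrile gradient, ± ESI), with metabolites predicted by SyGMa.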
In general terms: Liver microsomes are a subcellular fraction often used to study metabolism.

Series [2] can be described thus: Metabolic stability in rat liver microsomes assessed as retention time of dihydroxyl derivative metabolite by HPLC-HRMS analysis. The class given is ADME, Microsome. A digest of the protocol: as §1
A short description of series [3]: Metabolic stability in rat liver microsomes assessed as retention time of hydrogenated dihydroxyl derivative metabolite by HPLC-HRMS analysis. The series is classed as ADME, Microsome. A digest of the protocol: as §1
A further series concerns Jurkat. As to the kind of experiment: Cytotoxicity against human Jurkat T cells assessed as reduction in cell viability at 1 to 100 uM measured after 3 days by propidium iodide staining based CFSE staining. The class given is functional. Particulars: dose 1-100 µM; time 3 day.
Series [4] deals with MV4-11. Description: Induction of apoptosis in human MV4-11 cells assessed as increase in pro-apoptotic activity at 0.1 uM. The class given is functional, cell-based. In short, it runs like this: (§2)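 THP1 or MV4-11 cells (1 × 10^4/well) exposed to inhibitor at 0.1 or 1 μM, alone or with dipyridamole 1.0 μM and/or uridine 5 μM, for 3 days. Apoptosis was read as annexin V-FITC staining by flow cytometry. n = 3; ANOVA/Tukey.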

For series [5], the system named is THP-1. As to the kind of experiment: Induction of apoptosis in human THP-1 cells assessed as increase in pro-apoptotic activity at 0.1 uM. The series is classed as functional, cell-based. In short, it runs like this: as §2
Series [6] has as its system THP-1. Description: Antileukemic activity against human THP-1 cells xenografted in Balb/c mouse assessed as reduction in tumor weight at 20 mg/kg, ip. The class given is functional, organism-based. On the technique in general: Xenograft models place foreign cells or tissue in a host animal.
The test system of series [7] is THP-1. Description: Antileukemic activity against human THP-1 cells xenografted in Balb/c mouse assessed as reduction in volume at 20 mg/kg, ip measured twice a week. The series is classed as functional, organism-based.
A short description of series [8]: Metabolic stability in rat liver microsomes assessed as retention time of parent compound by HPLC-HRMS analysis. The series is classed as ADME, Microsome. A digest of the protocol:
as §1

In series [9] the test system is MV4-11. Description: Induction of apoptosis in human MV4-11 cells assessed as increase in pro-apoptotic activity at 1 uM. The class given is functional, cell-based.
Series [10] concerns THP-1. As to the kind of experiment: Induction of apoptosis in human THP-1 cells assessed as increase in pro-apoptotic activity at 1 uM. The series is classed as functional, cell-based.

Calls of active or inactive are those of the source. The rule behind the calls is not given here.

With `O=C(Nc1c(F)c(F)c(-c2ccccc2)c(F)c1F)c1c(O)nn2ccccc12`, the Retention_time in series [1] was 13.41 min; in series [2] it was 10.59 min; in series [3], 14.14 min.
On to `Cc1cc(NC(=O)c2c(O)nn3ccccc23)c(C(C)C)cc1Oc1ccccc1`, for which the CC30 in the series with Jurkat is greater than 100 µM. The result with MV4-11 [4], in the series on THP-1 [5], in the series on THP-1 [6] and in the series on THP-1 [7] was Active. The Retention_time in series [8] is given as 17.33 min.
Regarding `Cc1cc(Oc2ccccc2)c(C(C)C)cc1NC(=O)c1c(O)nn2ccccc12`, the CC30 in the series with Jurkat is greater than 100 µM. In addition, the outcome in the series on MV4-11 [9] and with THP-1 [10] was Active.
